Calls of active or inactive are those of the source. The calls are words filed in the database; no cut-off is given here.
Tests used:
Format in all cases: cell-based
[1] = biological target: T1, Neuronal acetylcholine receptor; alpha4/beta2 (Homo sapiens, UniProt P17787+P43681); assay: Agonist activity at human alpha4beta2 nAChR expressed in HEK293 cells assessed as increase in calcium influx at 100 uM measured for 78 secs by Fluo-4-AM dye based FLIPR assay
Procedure, shortened: (§1)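 Cells seeded 5 × 10^4/well 72 h before, 37 °C, 5% CO2; medium switched to HBSS (pH 7.4)/1% FBS 16–24 h before assay. Loaded 1 h at 37 °C with Fluo-4 plus 2.5 mM probenecid. Compound added alone on FLIPR, fluorescence (ex 488/em 510 nm) recorded 78 s; response normalized to maximal (±)-epibatidine response.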

[2] = biological target: T2, Neuronal acetylcholine receptor subunit alpha-7 (Homo sapiens, UniProt P36544); assay: Agonist activity at human alpha7 nAChR expressed in rat GH3 cells assessed as increase in calcium influx at 100 uM measured for 78 secs by Fluo-4-AM dye based FLIPR assay; procedure, shortened: as §1
[3] = biological target: T3, Neuronal acetylcholine receptor; alpha3/beta4 (Homo sapiens, UniProt P30926+P32297); assay: Agonist activity at human alpha3beta4 nAChR expressed in HEK293 cells assessed as increase in calcium influx at 100 uM measured for 78 secs by Fluo-4-AM dye based FLIPR assay; procedure, shortened: as §1
[4] = biological target: T1, Neuronal acetylcholine receptor; alpha4/beta2; assay: Antagonist activity at human alpha4beta2 nAChR expressed in HEK293 cells assessed as inhibition of (+/-)-epibatidine-induced calcium influx at 1 uM preincubated for 5 mins followed by (+/-)-epibatidine addition measured for 78 secs by Fluo-4-AM dye based FLIPR assay
Procedure, shortened: (§2)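 Fluo-4-loaded cells (1 h, 37 °C, 2.5 mM probenecid) washed twice in HBSS/1% FBS, then preincubated 5 min with test ligand at various concentrations. 0.1 μM (±)-epibatidine added on FLIPR after 5-reading baseline; fluorescence (ex 488/em 510 nm) recorded 78 s. Response normalized to maximal epibatidine response; IC50 and nH from nonlinear least-squares curve fits; SD, n = 3.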

[5] = biological target: T1, Neuronal acetylcholine receptor; alpha4/beta2; assay: Antagonist activity at human alpha4beta2 nAChR expressed in HEK293 cells assessed as inhibition of (+/-)-epibatidine-induced calcium influx preincubated for 5 mins followed by (+/-)-epibatidine addition measured for 78 secs by Fluo-4-AM dye based FLIPR assay; procedure, shortened: as §2
[6] = biological target: T3, Neuronal acetylcholine receptor; alpha3/beta4; assay: Antagonist activity at human alpha3beta4 nAChR expressed in HEK293 cells assessed as inhibition of (+/-)-epibatidine-induced calcium influx preincubated for 5 mins followed by (+/-)-epibatidine addition measured for 78 secs by Fluo-4-AM dye based FLIPR assay; procedure, shortened: as §2
[7] = biological target: T2, Neuronal acetylcholine receptor subunit alpha-7; assay: Antagonist activity at human alpha7 nAChR expressed in HEK293 cells assessed as inhibition of (+/-)-epibatidine-induced calcium influx preincubated for 5 mins followed by (+/-)-epibatidine addition measured for 78 secs by Fluo-4-AM dye based FLIPR assay; settings: in the assay text read “GH3” for “HEK293”; procedure, shortened: as §2
[8] = biological target: T1, Neuronal acetylcholine receptor; alpha4/beta2; assay: Antagonist activity at human alpha4beta2 nAChR expressed in HEK293 cells assessed as inhibition of (+/-)-epibatidine-induced calcium influx up to 100 uM preincubated for 5 mins followed by (+/-)-epibatidine addition measured for 78 secs by Fluo-4-AM dye based FLIPR assay; procedure, shortened: as §2
[9] = biological target: T1, Neuronal acetylcholine receptor; alpha4/beta2; assay: Antagonist activity at human alpha4beta2 nAChR expressed in HEK293 cells assessed as inhibition of (+/-)-epibatidine-induced calcium influx at 10 to 100 uM preincubated for 5 mins followed by (+/-)-epibatidine addition measured for 78 secs by Fluo-4-AM dye based FLIPR assay relative to control; procedure, shortened: as §2
[10] = biological target: T1, Neuronal acetylcholine receptor; alpha4/beta2; assay: Non-competitive inhibition of human alpha4beta2 nAChR expressed in HEK293 cells assessed as inhibition of (+/-)-epibatidine-induced calcium influx preincubated for 5 mins followed by (+/-)-epibatidine addition measured for 78 secs by Fluo-4-AM dye based FLIPR assay
Procedure, shortened: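 (±)-Epibatidine concentration–response curves measured on hα4β2 HEK293 cells without drimane or after 5 min preincubation with 0.3, 1.0 and 3.0 μM; Fluo-4 Ca2+ fluorescence on FLIPR, 78 s recording; n = 3.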

T3 sequence (P30926 whole entry): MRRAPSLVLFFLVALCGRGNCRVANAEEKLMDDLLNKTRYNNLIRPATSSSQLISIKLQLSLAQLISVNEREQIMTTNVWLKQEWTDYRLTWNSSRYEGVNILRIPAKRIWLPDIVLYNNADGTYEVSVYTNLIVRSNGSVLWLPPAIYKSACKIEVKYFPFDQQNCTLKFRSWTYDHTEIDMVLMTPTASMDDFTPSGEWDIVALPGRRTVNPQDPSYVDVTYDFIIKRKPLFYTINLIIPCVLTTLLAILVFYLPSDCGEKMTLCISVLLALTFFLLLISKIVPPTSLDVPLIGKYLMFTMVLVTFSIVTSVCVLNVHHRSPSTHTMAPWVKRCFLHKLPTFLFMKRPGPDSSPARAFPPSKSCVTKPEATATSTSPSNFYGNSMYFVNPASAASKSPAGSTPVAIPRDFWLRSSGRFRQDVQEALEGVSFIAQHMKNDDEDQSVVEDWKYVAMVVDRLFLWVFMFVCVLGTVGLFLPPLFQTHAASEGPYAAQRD
T3 sequence (P32297 whole entry): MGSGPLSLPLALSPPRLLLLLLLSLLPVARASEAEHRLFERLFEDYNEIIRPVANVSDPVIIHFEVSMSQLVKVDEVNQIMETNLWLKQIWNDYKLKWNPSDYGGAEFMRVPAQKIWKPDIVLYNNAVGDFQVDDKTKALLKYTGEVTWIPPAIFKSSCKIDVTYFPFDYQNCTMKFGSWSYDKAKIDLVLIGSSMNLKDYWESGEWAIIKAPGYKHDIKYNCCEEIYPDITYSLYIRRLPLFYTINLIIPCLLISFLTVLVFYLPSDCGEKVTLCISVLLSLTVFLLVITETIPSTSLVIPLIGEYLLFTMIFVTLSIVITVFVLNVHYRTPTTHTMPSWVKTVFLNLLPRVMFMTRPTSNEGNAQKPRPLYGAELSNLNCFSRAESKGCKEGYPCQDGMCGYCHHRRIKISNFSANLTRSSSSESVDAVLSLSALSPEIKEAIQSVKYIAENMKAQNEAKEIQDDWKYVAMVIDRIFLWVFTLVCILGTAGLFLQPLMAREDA
T1 sequence (P17787 whole entry): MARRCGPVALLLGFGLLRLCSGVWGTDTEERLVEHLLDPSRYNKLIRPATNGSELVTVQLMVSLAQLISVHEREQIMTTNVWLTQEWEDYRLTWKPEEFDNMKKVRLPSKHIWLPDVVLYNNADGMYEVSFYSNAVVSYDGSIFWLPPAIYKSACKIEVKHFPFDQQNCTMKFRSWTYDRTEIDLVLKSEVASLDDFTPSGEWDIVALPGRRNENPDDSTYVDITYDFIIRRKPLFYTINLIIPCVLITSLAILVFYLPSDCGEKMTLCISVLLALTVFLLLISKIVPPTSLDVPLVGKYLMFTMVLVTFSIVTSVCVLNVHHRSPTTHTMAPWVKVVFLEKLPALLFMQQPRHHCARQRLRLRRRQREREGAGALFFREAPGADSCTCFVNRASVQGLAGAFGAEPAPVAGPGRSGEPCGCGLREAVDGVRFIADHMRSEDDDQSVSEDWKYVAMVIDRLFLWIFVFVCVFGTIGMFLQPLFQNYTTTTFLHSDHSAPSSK
T1 sequence (P43681 whole entry): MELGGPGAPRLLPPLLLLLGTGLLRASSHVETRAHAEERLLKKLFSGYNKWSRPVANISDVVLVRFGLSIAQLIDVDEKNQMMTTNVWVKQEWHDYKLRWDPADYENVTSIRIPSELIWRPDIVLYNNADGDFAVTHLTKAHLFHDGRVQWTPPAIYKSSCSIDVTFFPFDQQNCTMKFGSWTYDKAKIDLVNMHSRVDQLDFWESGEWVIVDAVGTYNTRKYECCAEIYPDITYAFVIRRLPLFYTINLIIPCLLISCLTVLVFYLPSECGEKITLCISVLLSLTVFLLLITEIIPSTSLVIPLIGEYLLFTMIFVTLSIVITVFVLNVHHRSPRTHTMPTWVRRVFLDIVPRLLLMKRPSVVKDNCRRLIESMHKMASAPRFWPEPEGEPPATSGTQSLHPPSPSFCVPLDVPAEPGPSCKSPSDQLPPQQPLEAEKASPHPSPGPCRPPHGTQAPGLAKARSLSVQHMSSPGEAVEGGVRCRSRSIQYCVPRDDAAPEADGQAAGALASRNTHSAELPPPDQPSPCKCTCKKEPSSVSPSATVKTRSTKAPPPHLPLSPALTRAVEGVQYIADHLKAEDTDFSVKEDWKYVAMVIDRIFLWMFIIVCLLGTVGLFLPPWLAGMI
T2 sequence (P36544 whole entry): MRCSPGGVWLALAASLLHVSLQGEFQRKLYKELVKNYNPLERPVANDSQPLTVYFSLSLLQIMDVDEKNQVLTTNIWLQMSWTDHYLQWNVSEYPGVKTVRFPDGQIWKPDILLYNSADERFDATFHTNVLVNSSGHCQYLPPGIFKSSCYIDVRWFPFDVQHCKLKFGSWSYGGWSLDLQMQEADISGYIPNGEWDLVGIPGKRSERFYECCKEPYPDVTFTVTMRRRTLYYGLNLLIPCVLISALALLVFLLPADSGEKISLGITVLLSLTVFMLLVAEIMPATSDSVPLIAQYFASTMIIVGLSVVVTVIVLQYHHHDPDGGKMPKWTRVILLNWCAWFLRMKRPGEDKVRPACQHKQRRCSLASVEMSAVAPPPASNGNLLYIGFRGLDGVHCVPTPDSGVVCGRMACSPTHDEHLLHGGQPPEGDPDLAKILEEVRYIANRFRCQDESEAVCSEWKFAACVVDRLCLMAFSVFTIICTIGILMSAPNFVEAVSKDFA

For `Clc1ccc(C2C[C@@H]3CCC2N3)cn1` (stereo partly drawn), the Activity [1] was “inactive”, the Activity [2] was “inactive” and the Activity [3] was “inactive”. For the same molecule, the inhibition [4] was “Active”.

With `CC1(C)CCC[C@]2(C)[C@H]3COC(=O)C3=CC[C@@H]12` [CINNAMOLIDE] the Activity [1] was “inactive”, the Activity [2] was “inactive” and the Activity [3] was “inactive”. For the same molecule, the inhibition [4] was “Active”, the IC50 ([5]; read-out: IC50) was 1.57 µM and the IC50 [6] was 2.62 µM. For the same molecule, the IC50 [7] was 4.64 µM.

With `CC1(C)CCC[C@]2(C)[C@@H]3C(=CC[C@@H]12)C(=O)O[C@H]3O` [DENDOCARBIN A] the Activity [1] was “inactive”, the Activity [2] was “inactive” and the Activity [3] was “inactive”. The inhibition [8] was “inactive”, the IC50 ([5]; hek293) was “Not Active” and the IC50 [6] was over 100 µM. For the same molecule, the IC50 [7] was over 100 µM.

For `CC1(C)CCC[C@]2(C)[C@H]3C(=O)OCC3=CC[C@@H]12` [DRIMENIN], the Activity [1] was “inactive”, the Activity [2] was “inactive” and the Activity [3] was “inactive”. It also gave an inhibition [9] of 100%, an IC50 ([5]; read-out: IC50) of 0.97 µM and an IC50 [6] of 1.78 µM. For the same molecule, the IC50 [7] was 13.8 µM and the inhibition [10] was “Active”.

For `CC1(C)CCC[C@]2(C)[C@@H](C=O)C(C=O)=CC[C@@H]12` [POLYGODIAL], the Activity [1] was “inactive”, the Activity [2] was “inactive” and the Activity [3] was “inactive”. The inhibition [4] was “Active”, the IC50 ([5]; read-out: IC50) was 62.5 µM and the IC50 [6] was 48.2 µM. For the same molecule, the IC50 [7] was over 100 µM.
